Experiments:
Type in all cases: functional
DU-145 [1] = test: Antiproliferative activity against human DU145 cells assessed as reduction in cell growth incubated for 96 hrs by propidium iodide based 2D monolayer assay; details: DU-145, 96 h
Method in brief: (§1)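 After 24 h recovery, compound in medium or medium alone (control wells) was added at 10 half-log concentrations from 0.0032 to 100 µM, in triplicate, with at most 0.3% DMSO. After 96 h, wells were PBS-washed, stained with 7 µg/ml PI and 0.1% Triton X-100, and fluorescence read at 530/620 nm. IC50 came from a 4-parameter fit, geometric mean.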

CWR22R [2] = test: Antiproliferative activity against human 22Rv1 cells assessed as reduction in cell growth incubated for 96 hrs by propidium iodide based 2D monolayer assay; details: 22Rv1, 96 h; method in brief: as §1
LNCaP [3] = test: Antiproliferative activity against human LNCAP cells assessed as reduction in cell growth incubated for 96 hrs by propidium iodide based 2D monolayer assay; method in brief: as §1
VCaP [4] = test: Antiproliferative activity against human VCaP cells assessed as reduction in cell growth incubated for 96 hrs by propidium iodide based 2D monolayer assay
Method in brief: (§2)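 VCaP cells in RPMI 1640 with 10% FCS at 37 °C, 5% CO2, seeded 4,000–20,000 cells/well and left 24 h before dosing. Compounds from DMSO stocks were diluted in half-log steps in medium, 10 concentrations 0.0032–100 μM, triplicate wells, max 0.3% DMSO. After 96 h, cells were washed, stained with 7 μg/ml propidium iodide plus 0.1% Triton X-100 for 1–2 h at room temperature, and fluorescence read at ex 530/em 620 nm.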

VCaP [5] = test: Antiproliferative activity against human VCaP cells assessed as T/C value at 3.2 x 10^-3 uM incubated for 96 hrs by propidium iodide based 2D monolayer assay; method in brief: as §2
VCaP [6] = test: Antiproliferative activity against human VCaP cells assessed as T/C value at 1 x 10^-2 uM incubated for 96 hrs by propidium iodide based 2D monolayer assay
Method in brief: as §1, with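 “Cells were kept in RPMI 1640 with 25 mM HEPES, 10% FCS and gentamicin at 37 °C under 5% CO2, and plated at 4,000-20,000 cells/well. After 24” for “After 24”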

VCaP [7] = test: Antiproliferative activity against human VCaP cells assessed as T/C value at 1 x 10^-1 uM incubated for 96 hrs by propidium iodide based 2D monolayer assay
Method in brief: as §1, with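 “Cells were kept in RPMI 1640 with 25 mM HEPES, 10% FCS and gentamicin at 37 °C under 5% CO2, and plated at 4,000-20,000 cells/well. After 24” for “After 24”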

VCaP [8] = test: Antiproliferative activity against human VCaP cells assessed as T/C value at 1 uM incubated for 96 hrs by propidium iodide based 2D monolayer assay
Method in brief: as §1, with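 “Cells were kept in RPMI 1640 with 25 mM HEPES, 10% FCS and gentamicin at 37 °C under 5% CO2, and plated at 4,000-20,000 cells/well. After 24” for “After 24”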

VCaP [9] = test: Antiproliferative activity against human VCaP cells assessed as T/C value at 3.2 uM incubated for 96 hrs by propidium iodide based 2D monolayer assay
Method in brief: as §1, with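 “Cells were kept in RPMI 1640 with 25 mM HEPES, 10% FCS and gentamicin at 37 °C under 5% CO2, and plated at 4,000-20,000 cells/well. After 24” for “After 24”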

VCaP [10] = test: Antiproliferative activity against human VCaP cells assessed as T/C value at 1 x 10^1 uM incubated for 96 hrs by propidium iodide based 2D monolayer assay
Method in brief: as §1, with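 “Cells were kept in RPMI 1640 with 25 mM HEPES, 10% FCS and gentamicin at 37 °C under 5% CO2, and plated at 4,000-20,000 cells/well. After 24” for “After 24”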

VCaP [11] = test: Antiproliferative activity against human VCaP cells assessed as T/C value at 3.2 x 10^1 uM incubated for 96 hrs by propidium iodide based 2D monolayer assay; method in brief: as §2
VCaP [12] = test: Antiproliferative activity against human VCaP cells assessed as T/C value at 1 x 10^2 uM incubated for 96 hrs by propidium iodide based 2D monolayer assay
Method in brief: as §1, with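 “Cells were kept in RPMI 1640 with 25 mM HEPES, 10% FCS and gentamicin at 37 °C under 5% CO2, and plated at 4,000-20,000 cells/well. After 24” for “After 24”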

LNCaP [13] = test: Antiproliferative activity against human LNCAP cells assessed as T/C value at 3.2 x 10^-3 uM incubated for 96 hrs by propidium iodide based 2D monolayer assay
Method in brief: as §1, with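 “Cells were kept in RPMI 1640 with 25 mM HEPES, 10% FCS and gentamicin at 37 °C under 5% CO2, and plated at 4,000-20,000 cells/well. After 24” for “After 24”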

LNCaP [14] = test: Antiproliferative activity against human LNCAP cells assessed as T/C value at 1 x 10^-2 uM incubated for 96 hrs by propidium iodide based 2D monolayer assay
Method in brief: as §1, with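 “Cells were kept in RPMI 1640 with 25 mM HEPES, 10% FCS and gentamicin at 37 °C under 5% CO2, and plated at 4,000-20,000 cells/well. After 24” for “After 24”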

LNCaP [15] = test: Antiproliferative activity against human LNCAP cells assessed as T/C value at 3.2 x 10^-2 uM incubated for 96 hrs by propidium iodide based 2D monolayer assay
Method in brief: as §1, with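 “Cells were kept in RPMI 1640 with 25 mM HEPES, 10% FCS and gentamicin at 37 °C under 5% CO2, and plated at 4,000-20,000 cells/well. After 24” for “After 24”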

LNCaP [16] = test: Antiproliferative activity against human LNCAP cells assessed as T/C value at 1 x 10^-1 uM incubated for 96 hrs by propidium iodide based 2D monolayer assay
Method in brief: as §1, with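 “Cells were kept in RPMI 1640 with 25 mM HEPES, 10% FCS and gentamicin at 37 °C under 5% CO2, and plated at 4,000-20,000 cells/well. After 24” for “After 24”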

LNCaP [17] = test: Antiproliferative activity against human LNCAP cells assessed as T/C value at 1 uM incubated for 96 hrs by propidium iodide based 2D monolayer assay
Method in brief: as §1, with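 “Cells were kept in RPMI 1640 with 25 mM HEPES, 10% FCS and gentamicin at 37 °C under 5% CO2, and plated at 4,000-20,000 cells/well. After 24” for “After 24”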

LNCaP [18] = test: Antiproliferative activity against human LNCAP cells assessed as T/C value at 3.2 uM incubated for 96 hrs by propidium iodide based 2D monolayer assay
Method in brief: as §1, with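 “Cells were kept in RPMI 1640 with 25 mM HEPES, 10% FCS and gentamicin at 37 °C under 5% CO2, and plated at 4,000-20,000 cells/well. After 24” for “After 24”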

LNCaP [19] = test: Antiproliferative activity against human LNCAP cells assessed as T/C value at 3.2 x 10^1 uM incubated for 96 hrs by propidium iodide based 2D monolayer assay
Method in brief: as §1, with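 “Cells were kept in RPMI 1640 with 25 mM HEPES, 10% FCS and gentamicin at 37 °C under 5% CO2, and plated at 4,000-20,000 cells/well. After 24” for “After 24”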

LNCaP [20] = test: Antiproliferative activity against human LNCAP cells assessed as T/C value at 1 x 10^2 uM incubated for 96 hrs by propidium iodide based 2D monolayer assay
Method in brief: as §1, with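 “Cells were kept in RPMI 1640 with 25 mM HEPES, 10% FCS and gentamicin at 37 °C under 5% CO2, and plated at 4,000-20,000 cells/well. After 24” for “After 24”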

CWR22R [21] = test: Antiproliferative activity against human 22Rv1 cells assessed as T/C value at 3.2 x 10^-2 uM incubated for 96 hrs by propidium iodide based 2D monolayer assay
Method in brief: as §1, with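 “Cells were kept in RPMI 1640 with 25 mM HEPES, 10% FCS and gentamicin at 37 °C under 5% CO2, and plated at 4,000-20,000 cells/well. After 24” for “After 24”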

CWR22R [22] = test: Antiproliferative activity against human 22Rv1 cells assessed as T/C value at 1 x 10^-1 uM incubated for 96 hrs by propidium iodide based 2D monolayer assay
Method in brief: as §1, with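 “Cells were kept in RPMI 1640 with 25 mM HEPES, 10% FCS and gentamicin at 37 °C under 5% CO2, and plated at 4,000-20,000 cells/well. After 24” for “After 24”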

CWR22R [23] = test: Antiproliferative activity against human 22Rv1 cells assessed as T/C value at 3.2 x 10^-1 uM incubated for 96 hrs by propidium iodide based 2D monolayer assay
Method in brief: as §1, with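 “Cells were kept in RPMI 1640 with 25 mM HEPES, 10% FCS and gentamicin at 37 °C under 5% CO2, and plated at 4,000-20,000 cells/well. After 24” for “After 24”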

CWR22R [24] = test: Antiproliferative activity against human 22Rv1 cells assessed as T/C value at 1 uM incubated for 96 hrs by propidium iodide based 2D monolayer assay
Method in brief: as §1, with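 “Cells were kept in RPMI 1640 with 25 mM HEPES, 10% FCS and gentamicin at 37 °C under 5% CO2, and plated at 4,000-20,000 cells/well. After 24” for “After 24”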

CWR22R [25] = test: Antiproliferative activity against human 22Rv1 cells assessed as T/C value at 1 x 10^2 uM incubated for 96 hrs by propidium iodide based 2D monolayer assay
Method in brief: as §1, with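 “Cells were kept in RPMI 1640 with 25 mM HEPES, 10% FCS and gentamicin at 37 °C under 5% CO2, and plated at 4,000-20,000 cells/well. After 24” for “After 24”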

DU-145 [26] = test: Antiproliferative activity against human DU145 cells assessed as T/C value at 3.2 x 10^-3 uM incubated for 96 hrs by propidium iodide based 2D monolayer assay; method in brief: as §1
DU-145 [27] = test: Antiproliferative activity against human DU145 cells assessed as T/C value at 3.2 x 10^-2 uM incubated for 96 hrs by propidium iodide based 2D monolayer assay; method in brief: as §1
DU-145 [28] = test: Antiproliferative activity against human DU145 cells assessed as T/C value at 1 uM incubated for 96 hrs by propidium iodide based 2D monolayer assay; method in brief: as §1
DU-145 [29] = test: Antiproliferative activity against human DU145 cells assessed as T/C value at 3.2 uM incubated for 96 hrs by propidium iodide based 2D monolayer assay
Method in brief: as §1, with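 “Cells were kept in RPMI 1640 with 25 mM HEPES, 10% FCS and gentamicin at 37 °C under 5% CO2, and plated at 4,000-20,000 cells/well. After 24” for “After 24”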

DU-145 [30] = test: Antiproliferative activity against human DU145 cells assessed as T/C value at 1 x 10^1 uM incubated for 96 hrs by propidium iodide based 2D monolayer assay; method in brief: as §1
DU-145 [31] = test: Antiproliferative activity against human DU145 cells assessed as T/C value at 3.2 x 10^1 uM incubated for 96 hrs by propidium iodide based 2D monolayer assay
Method in brief: as §1, with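 “Cells were kept in RPMI 1640 with 25 mM HEPES, 10% FCS and gentamicin at 37 °C under 5% CO2, and plated at 4,000-20,000 cells/well. After 24” for “After 24”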

DU-145 [32] = test: Antiproliferative activity against human DU145 cells assessed as T/C value at 1 x 10^2 uM incubated for 96 hrs by propidium iodide based 2D monolayer assay
Method in brief: as §1, with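 “Cells were kept in RPMI 1640 with 25 mM HEPES, 10% FCS and gentamicin at 37 °C under 5% CO2, and plated at 4,000-20,000 cells/well. After 24” for “After 24”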

Structure (SMILES): CC1(C)C(=O)N(c2ccc(C#N)cc2C(F)(F)F)C(=S)N1c1ccc(S(F)(F)(F)(F)F)cc1
- IC50 (DU-145 [1]): 12.7 µM
- IC70 (DU-145 [1]): 29.1 µM
- IC50 (CWR22R [2]): 5.4 µM
- IC70 (CWR22R [2]): 8.45 µM
- IC50 (LNCaP [3]): 3 µM
- IC70 (LNCaP [3]): 5.34 µM
- IC50 (VCaP [4]): 100 µM
- IC70 (VCaP [4]): > 100 µM
- T/C (VCaP [5]): 93%
- T/C (VCaP [6]): 100%
- T/C (VCaP [7]): 103%
- T/C (VCaP [8]): 85%
- T/C (VCaP [9]): 74%
- T/C (VCaP [10]): 59%
- T/C (VCaP [11]): 64%
- T/C (VCaP [12]): 47%
- T/C (LNCaP [13]): 76%
- T/C (LNCaP [14]): 76%
- T/C (LNCaP [15]): 78%
- T/C (LNCaP [16]): 77%
- T/C (LNCaP [17]): 66%
- T/C (LNCaP [18]): 51%
- T/C (LNCaP [19]): 10%
- T/C (LNCaP [20]): 7%
- T/C (CWR22R [21]): 104%
- T/C (CWR22R [22]): 98%
- T/C (CWR22R [23]): 101%
- T/C (CWR22R [24]): 99%
- T/C (CWR22R [25]): 12%
- T/C (DU-145 [26]): 105%
- T/C (DU-145 [27]): 111%
- T/C (DU-145 [28]): 104%
- T/C (DU-145 [29]): 102%
- T/C (DU-145 [30]): 53%
- T/C (DU-145 [31]): 37%
- T/C (DU-145 [32]): 16%
